This is an account of results in ChEMBL document CHEMBL5365542, “Difluoromethyl-1,3,4-oxadiazoles Are Selective, Mechanism-Based, and Essentially Irreversible Inhibitors of Histone Deacetylase 6” (J Med Chem, 2023).

The target of this assay is T1, Protein deacetylase HDAC6 (Homo sapiens) (UniProt Q9UBN7).
T1 sequence (whole entry): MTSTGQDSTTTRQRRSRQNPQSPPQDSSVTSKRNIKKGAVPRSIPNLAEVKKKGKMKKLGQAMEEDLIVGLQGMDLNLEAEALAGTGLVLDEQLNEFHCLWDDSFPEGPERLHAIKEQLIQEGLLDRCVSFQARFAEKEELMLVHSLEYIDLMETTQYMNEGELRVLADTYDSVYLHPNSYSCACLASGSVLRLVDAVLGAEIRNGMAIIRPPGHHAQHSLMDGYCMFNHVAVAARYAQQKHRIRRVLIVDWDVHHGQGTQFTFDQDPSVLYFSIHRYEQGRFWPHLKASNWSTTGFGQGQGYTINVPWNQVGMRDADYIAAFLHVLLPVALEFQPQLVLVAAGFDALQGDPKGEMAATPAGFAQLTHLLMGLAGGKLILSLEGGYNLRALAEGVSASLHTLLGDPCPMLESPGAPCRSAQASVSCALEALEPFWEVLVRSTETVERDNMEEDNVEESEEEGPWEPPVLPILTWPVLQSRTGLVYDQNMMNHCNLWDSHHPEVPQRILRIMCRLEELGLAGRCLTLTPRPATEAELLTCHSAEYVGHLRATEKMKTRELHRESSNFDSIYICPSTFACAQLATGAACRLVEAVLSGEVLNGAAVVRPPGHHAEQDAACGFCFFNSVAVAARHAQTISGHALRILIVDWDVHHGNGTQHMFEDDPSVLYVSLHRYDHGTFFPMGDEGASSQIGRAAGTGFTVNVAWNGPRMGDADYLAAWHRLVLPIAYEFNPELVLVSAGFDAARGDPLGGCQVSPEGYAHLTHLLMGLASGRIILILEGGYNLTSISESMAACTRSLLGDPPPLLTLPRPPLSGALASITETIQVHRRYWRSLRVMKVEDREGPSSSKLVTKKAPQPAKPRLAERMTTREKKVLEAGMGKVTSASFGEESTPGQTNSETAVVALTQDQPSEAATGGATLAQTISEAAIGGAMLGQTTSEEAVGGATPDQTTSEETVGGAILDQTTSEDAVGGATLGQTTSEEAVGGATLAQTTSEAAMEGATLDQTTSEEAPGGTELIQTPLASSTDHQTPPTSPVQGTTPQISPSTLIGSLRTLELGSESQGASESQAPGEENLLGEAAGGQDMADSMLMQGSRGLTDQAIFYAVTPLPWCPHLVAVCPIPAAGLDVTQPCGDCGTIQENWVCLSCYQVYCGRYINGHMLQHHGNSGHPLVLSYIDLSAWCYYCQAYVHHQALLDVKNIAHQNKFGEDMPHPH
Nature of the assay: Irreversible inhibition of N-terminal GST tagged human recombinant HDAC6 (1 to 1215 residues) expressed in Sf9 insect cells using Z-Lys(Ac)-AMC as fluorogenic substrate at 2.5 uM preincubated for 1 hr followed by 100-fold dilution and substrate addition measured every 0.5 mins for 60 mins by microplate reader analysis. In short, it runs like this:
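It was then diluted 100-fold in buffer or in inhibitor at the original concentration. Finals were 220 pg/μL enzyme, 93 μM ZMAL and 20 ng/μL trypsin. AMC release was read every 0.5 min for 60 min at 37 °C; triplicates.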

SMILES strings stand for the structures. Activity calls are given as the source filed them. The rule behind the calls is not given here.

On to `FC(F)c1nnc(-c2cnc(NCc3ccccc3)nc2)o1`, for which the inhibition result was “Active”.
